In PubChem BioAssay one finds GFP response vs DMSO, GFP response relative to DMSO and GFP response, % of DMSO data, which are given here for 17 compounds.

Active and inactive are the calls of the source.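 How the source made its calls, unless noted: active means GFP response above 150% of the DMSO level; inconclusive means fewer than 70 events counted for a yeast strain; inactive means the rest.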

Assay [1] is described as follows: hit retest on RPL19A-GFP reporter strain – cell-based, S. cerevisiae, flow cytometry, cherry picks, mother/daughter gates, confirmation (AID 2270;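 active means GFP response below 50% of the DMSO control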). Particulars: 3 h, at 10 µM, stronger effect = lower value, 100 = same GFP as DMSO wells.
The nature of assay [2]: yeast TOR pathway reporter LAP4-GFP change – cell-based, cherry picks, flow cytometry, mother/daughter gates, confirmation (AID 2271;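 active means GFP response above 150% of the DMSO control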;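 further: ratio of sample to DMSO plate mean so 100% equals DMSO level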). The following applies: S. cerevisiae LAP4-GFP strain, 3 h, at 10 µM, stronger effect = higher value, 100 means same as DMSO control. A digest of the protocol: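 Material: Alexa Fluor 633-labelled Saccharomyces cerevisiae GFP-fusion strain, single-plex | Amount: Yeast cells seeded at OD600 of 0.2 | Buffer or medium: SC growth medium | Schedule: 3 h exposure, 30 °C | Measured by: HT flow cytometry, GFP fluorescence channel | Evaluation: % GFP response vs DMSO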

The nature of assay [3]: TOR pathway reporter MEP2-GFP, retest of hits – S. cerevisiae, flow cytometry GFP, cherry picks, confirmation (AID 2272;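 active means GFP response above 150% of the DMSO control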;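 further: ratio of well signal to plate DMSO mean so 100% equals DMSO level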). The following applies: S. cerevisiae MEP2-GFP strain, 3 h, at 10 µM, stronger effect = higher value.
A short description of assay [4]: yeast AGP1-GFP fluorescence change, single-dose – cell-based, flow cytometry, S. cerevisiae, cherry picks, confirmation (AID 2273).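 Further: median GFP channel fluorescence over the whole cell population gate.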 Particulars: S. cerevisiae AGP1-GFP strain, 3 h, at 10 µM.
A short description of assay [5]: TOR pathway CIT2 reporter hit retest – S. cerevisiae, GFP fusion, cherry picks, mother/daughter gates, confirmation (AID 2274). The following applies: S. cerevisiae CIT2-GFP strain, flow cytometry, 3 h, at 10 µM, stronger effect = higher value.
[6] abbreviates: measured here: daughter cell gate.
The mark [7] stands for this setting: measured here: mother cell gate.
Setting [8] is: measured here: daughter cell gate response.
Setting [9] is: measured here: mother cell gate response.

With `Cc1ccc(C(=O)c2c3ccccc3[n+]([O-])n2CCC(=O)O)cc1`, the GFP response vs DMSO in assay [1] is 66.2% (inactive); in assay [1] (setting [6]), 70.6%; in assay [1] (setting [7]) it was 63.3%; in assay [3] it was 104% (inactive). The GFP response relative to DMSO in assay [2] is 102% (inactive); in assay [2] (setting [8]), 101%; in assay [2] (setting [9]), 105%. Also, the GFP response, % of DMSO in assay [4] is 105% (inactive); in assay [5], 99.3% (inactive); in assay [5] (setting [6]), 96.4%; in assay [5] (setting [7]) it was 99.1%.

As for `Cc1cc(O)c(C(=O)/C=C/c2ccccc2O)c(=O)o1`, the GFP response vs DMSO was 101% (inactive) in assay [1], 98.9% in assay [1] (setting [6]), 101% in assay [1] (setting [7]) and 105% (inactive) in assay [3]. Also, the GFP response relative to DMSO in assay [2] was 119% (inactive); in assay [2] (setting [8]) it was 109%; in assay [2] (setting [9]), 125%. Also, the GFP response, % of DMSO in assay [4] is 90.2% (inactive); in assay [5], 89.8% (inactive); in assay [5] (setting [6]), 91.7%; in assay [5] (setting [7]), 86.7%.

As to `CN1CCN(C(=O)CC2C(=O)NCCN2Cc2ccc(-c3ccccc3)cc2)CC1` (configuration not stated), the GFP response vs DMSO in assay [1] was 96.2% (inactive); in assay [1] (setting [6]), 96.2%; in assay [1] (setting [7]), 98.5%; in assay [3], 97.5% (inactive). The GFP response relative to DMSO in assay [2] was 100% (inactive); in assay [2] (setting [8]) it was 102%; in assay [2] (setting [9]) it was 99.5%. For the same compound, the GFP response, % of DMSO is 99.7% (inactive) in assay [4], 97.8% (inactive) in assay [5], 100% in assay [5] (setting [6]) and 99.1% in assay [5] (setting [7]).

In the case of `CSc1ccc(/C=C/C(=O)c2ccc(NC(C)=O)cc2)cc1`, the GFP response vs DMSO in assay [1] was 111% (inactive); in assay [1] (setting [6]), 93.2%; in assay [1] (setting [7]), 94.5%; in assay [3], 101% (inactive). Also, the figures for the GFP response relative to DMSO in assay [2], in assay [2] (setting [8]) and in assay [2] (setting [9]) were 111% (inactive), 104% and 113%, respectively. For the same compound, the GFP response, % of DMSO is 97.5% (inactive) in assay [4], 91.5% (inactive) in assay [5], 90.2% in assay [5] (setting [6]) and 82.1% in assay [5] (setting [7]).

Regarding `CC(=O)Oc1c(C)cc(Cl)cc1C(=O)Nc1ccc([N+](=O)[O-])cc1Cl`, the GFP response vs DMSO in assay [1] was 97% (inactive); in assay [1] (setting [6]), 96%; in assay [1] (setting [7]) it was 98.2%; in assay [3] it was 101% (inactive). For the same compound, the GFP response relative to DMSO in assay [2] was 91.2% (inactive); in assay [2] (setting [8]) it was 92%; in assay [2] (setting [9]), 93%. Besides, the GFP response, % of DMSO is 97.9% (inactive) in assay [4], 90.9% (inactive) in assay [5], 93.7% in assay [5] (setting [6]) and 89.8% in assay [5] (setting [7]).

For the compound `Cc1nn(Cc2ccc([N+](=O)[O-])cc2)c(=O)n1-c1cccc(Cl)c1`, the GFP response vs DMSO in assay [1] is 96% (inactive); in assay [1] (setting [6]), 96.6%; in assay [1] (setting [7]) it was 96.6%; in assay [3], 98.3% (inactive). The GFP response relative to DMSO in assay [2] is 96.7% (inactive); in assay [2] (setting [8]), 97.6%; in assay [2] (setting [9]), 96.1%. Besides, the GFP response, % of DMSO in assay [4] is 95.4% (inactive); in assay [5], 99.7% (inactive); in assay [5] (setting [6]), 101%; in assay [5] (setting [7]), 99.7%.

In the case of `Fc1ccccc1-c1nc(NCCCN2CCOCC2)c2ccccc2n1`, the GFP response vs DMSO in assay [1] is 94.4% (inactive); in assay [1] (setting [6]), 93.6%; in assay [1] (setting [7]), 95.6%; in assay [3] it was 96.2% (inactive). The GFP response relative to DMSO is 101% (inactive) in assay [2], 99.2% in assay [2] (setting [8]) and 98.3% in assay [2] (setting [9]). For the same compound, the GFP response, % of DMSO is 98.5% (inactive) in assay [4], 96.9% (inactive) in assay [5], 97.2% in assay [5] (setting [6]) and 97.3% in assay [5] (setting [7]).

On to `O=S(=O)(c1ccc(C2CCCCC2)cc1)N1CCOCC1`, for which the GFP response vs DMSO is 92.4% (inactive) in assay [1], 92.7% in assay [1] (setting [6]), 90.1% in assay [1] (setting [7]) and 105% (inactive) in assay [3]. For the same compound, the GFP response relative to DMSO in assay [2] is 102% (inactive); in assay [2] (setting [8]) it was 97.5%; in assay [2] (setting [9]) it was 105%. For the same compound, the GFP response, % of DMSO in assay [4] was 102% (inactive); in assay [5], 100% (inactive); in assay [5] (setting [6]), 93.8%; in assay [5] (setting [7]), 101%.

As for `O=C(NC(=S)NNC(=O)[C@H]1C[C@@H]1c1ccccc1)c1cccc(F)c1`, the GFP response vs DMSO in assay [1] was 111% (inactive); in assay [1] (setting [6]), 115%; in assay [1] (setting [7]), 110%; in assay [3], 135% (inactive). The GFP response relative to DMSO was 150% (active) in assay [2], 144% in assay [2] (setting [8]) and 147% in assay [2] (setting [9]). The GFP response, % of DMSO is 109% (inactive) in assay [4], 137% (inactive) in assay [5], 141% in assay [5] (setting [6]) and 127% in assay [5] (setting [7]).

Regarding `N=c1n(CCN2CCCCC2)c2ccccc2n1CC(=O)c1ccc(Cl)c(Cl)c1`, the GFP response vs DMSO in assay [1] was 99.5% (inactive); in assay [1] (setting [6]) it was 99%; in assay [1] (setting [7]), 100%; in assay [3], 100% (inactive). The GFP response relative to DMSO in assay [2] is 101% (inactive); in assay [2] (setting [8]) it was 100%; in assay [2] (setting [9]), 102%. In addition, the GFP response, % of DMSO in assay [4] is 99.4% (inactive); in assay [5], 96.5% (inactive); in assay [5] (setting [6]) it was 93.2%; in assay [5] (setting [7]) it was 78.3%.

In the case of `Cc1cccc(OCCN2CSC(=S)N(C)C2)c1`, the GFP response vs DMSO in assay [1] is 95.6% (inactive); in assay [1] (setting [6]), 94.4%; in assay [1] (setting [7]) it was 92.7%; in assay [3], 168% (inactive). Also, the GFP response relative to DMSO in assay [2] is 174% (active); in assay [2] (setting [8]), 161%; in assay [2] (setting [9]), 167%. Further, the GFP response, % of DMSO in assay [4] is 118% (inactive); in assay [5], 131% (inactive); in assay [5] (setting [6]) it was 130%; in assay [5] (setting [7]) it was 122%.

Take `O=C(NCc1ccc2c(c1)OCO2)c1nc(S(=O)(=O)Cc2ccccc2F)ncc1Cl`: the GFP response vs DMSO was 99.1% (inactive) in assay [1], 99.3% in assay [1] (setting [6]), 97.8% in assay [1] (setting [7]) and 103% (inactive) in assay [3]. The GFP response relative to DMSO in assay [2] is 101% (inactive); in assay [2] (setting [8]) it was 104%; in assay [2] (setting [9]) it was 102%. Further, the GFP response, % of DMSO in assay [4] was 100% (inactive); in assay [5], 94.4% (inactive); in assay [5] (setting [6]), 94%; in assay [5] (setting [7]) it was 96%.

As to `Cc1cccc(Cn2cc(/C=C/[N+](=O)[O-])c3ccccc32)c1`, the GFP response vs DMSO in assay [1] is 106% (inactive); in assay [1] (setting [6]), 103%; in assay [1] (setting [7]), 98%; in assay [3], 103% (inactive). Besides, the GFP response relative to DMSO in assay [2] is 111% (inactive); in assay [2] (setting [8]), 107%; in assay [2] (setting [9]), 114%. For the same compound, the GFP response, % of DMSO was 101% (inactive) in assay [4], 97.3% (inactive) in assay [5], 95.6% in assay [5] (setting [6]) and 93.2% in assay [5] (setting [7]).

For `CN(c1ccccc1)S(=O)(=O)c1ccc(C(=O)Nc2nnc(-c3ccc(F)cc3)o2)cc1`, the GFP response vs DMSO is 99.1% (inactive) in assay [1], 102% in assay [1] (setting [6]), 98.6% in assay [1] (setting [7]) and 149% (inactive) in assay [3]. Moreover, the GFP response relative to DMSO was 122% (inactive) in assay [2], 128% in assay [2] (setting [8]) and 120% in assay [2] (setting [9]). Further, the GFP response, % of DMSO in assay [4] was 106% (inactive); in assay [5] it was 131% (inactive); in assay [5] (setting [6]), 133%; in assay [5] (setting [7]) it was 128%.

As for `O=C(Cc1ccc(-c2ccccc2)cc1)OCC(=O)N1CCCC1=O`, the GFP response vs DMSO in assay [1] is 96.5% (inactive); in assay [1] (setting [6]), 93.9%; in assay [1] (setting [7]), 97.2%; in assay [3] it was 97.8% (inactive). For the same compound, the GFP response relative to DMSO was 112% (inactive) in assay [2], 111% in assay [2] (setting [8]) and 114% in assay [2] (setting [9]). Besides, the GFP response, % of DMSO is 96.3% (inactive) in assay [4], 91.3% (inactive) in assay [5], 89.9% in assay [5] (setting [6]) and 91.2% in assay [5] (setting [7]).

Consider `CCOC(=O)c1cnn(-c2cc(C)nc3c(-c4ccccc4)c(C)nn23)c1N`, for which the GFP response vs DMSO in assay [1] was 96.6% (inactive); in assay [1] (setting [6]), 97.4%; in assay [1] (setting [7]) it was 96.6%; in assay [3], 105% (inactive). For the same compound, the values for the GFP response relative to DMSO in assay [2], in assay [2] (setting [8]) and in assay [2] (setting [9]) were 95.4% (inactive), 96% and 94%, respectively. The GFP response, % of DMSO in assay [4] is 94.3% (inactive); in assay [5], 98.3% (inactive); in assay [5] (setting [6]) it was 99.1%; in assay [5] (setting [7]), 97.3%.

With `Cc1ccc(C(=O)N/C(=C/c2ccco2)C(=O)N2CCOCC2)cc1`, the GFP response vs DMSO in assay [1] was 103% (inactive); in assay [1] (setting [6]), 100%; in assay [1] (setting [7]), 104%; in assay [3], 101% (inactive). Moreover, the GFP response relative to DMSO in assay [2] is 105% (inactive); in assay [2] (setting [8]), 106%; in assay [2] (setting [9]), 104%. Also, the GFP response, % of DMSO is 102% (inactive) in assay [4], 95.9% (inactive) in assay [5], 97.4% in assay [5] (setting [6]) and 95.6% in assay [5] (setting [7]).
